Screens as filed in PubChem BioAssay.
This is a sample that favours compounds with a hit; in the whole collection about 2.3% have one here.
TRPC4 agonist = activators of mouse TRPC4 channel. Q9QUQ5. HEK293 TRPC4beta/mu-opioid, Fluo4 calcium fluorescence; hits give high values. B-score at 10 µM. hit rate 0.49% among 310,000. AID 2237;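 active means B-score above 5 SD of library B-scores, and initial fluorescence ratio not above library mean plus 5 SD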;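 further: positive B-score marks a calcium rise read as TRPC4 activation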
Target sequence (Q9QUQ5 whole entry, looked up): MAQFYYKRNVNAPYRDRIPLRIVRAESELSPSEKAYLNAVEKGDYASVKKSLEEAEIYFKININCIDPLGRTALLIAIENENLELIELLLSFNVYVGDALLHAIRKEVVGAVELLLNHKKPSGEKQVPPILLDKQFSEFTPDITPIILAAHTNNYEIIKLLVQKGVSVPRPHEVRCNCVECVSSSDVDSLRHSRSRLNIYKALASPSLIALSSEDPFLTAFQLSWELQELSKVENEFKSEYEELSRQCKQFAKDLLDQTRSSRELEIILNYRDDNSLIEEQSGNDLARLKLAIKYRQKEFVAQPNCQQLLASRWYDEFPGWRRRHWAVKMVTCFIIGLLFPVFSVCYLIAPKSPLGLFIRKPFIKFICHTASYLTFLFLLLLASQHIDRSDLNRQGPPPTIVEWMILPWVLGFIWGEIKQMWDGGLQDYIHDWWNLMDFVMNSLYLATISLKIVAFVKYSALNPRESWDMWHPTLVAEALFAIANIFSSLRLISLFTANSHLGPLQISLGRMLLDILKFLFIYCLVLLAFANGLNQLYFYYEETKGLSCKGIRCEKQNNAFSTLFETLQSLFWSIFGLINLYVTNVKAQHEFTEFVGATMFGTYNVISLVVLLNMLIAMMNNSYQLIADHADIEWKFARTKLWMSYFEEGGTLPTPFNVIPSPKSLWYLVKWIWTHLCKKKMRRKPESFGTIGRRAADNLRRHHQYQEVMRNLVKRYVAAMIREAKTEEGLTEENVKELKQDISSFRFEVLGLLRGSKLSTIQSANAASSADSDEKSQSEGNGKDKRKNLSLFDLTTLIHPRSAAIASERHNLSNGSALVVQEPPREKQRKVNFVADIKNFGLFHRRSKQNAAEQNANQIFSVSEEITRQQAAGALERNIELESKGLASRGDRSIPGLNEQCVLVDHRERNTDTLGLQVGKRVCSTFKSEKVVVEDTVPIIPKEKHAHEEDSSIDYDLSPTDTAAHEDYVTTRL
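Assay system: HEK293 cells stably co-expressing mouse TRPC4beta and mu-opioid receptor / Timing: Fluo4 dye loading 45 min at room temperature, 110 s recording / Signal: Fluo4 calcium-sensitive dye fluorescence, kinetic, 1 Hz baseline / Read-out: integrated baseline-normalised fluorescence ratio, converted to per-well B score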
TRPC6 inhibitor = blocks the mouse TRPC6 cation channel. Q61143. HEK293-TRPC6, membrane potential dye, ACh-evoked depolarization; hits give low values. B-score at 10 µM. hit rate 1.1% among 310,000. AID 2553;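 active means B-score under library mean minus 3 SD, initial fluorescence not abnormally high, positive integrated signal ratio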;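 further: B-score derived from integrated fluorescence ratio over the kinetic read; more negative B-score means stronger inhibition of depolarization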
TRPC4 PAM = TRPC4 (mouse) allosteric potentiation. Q9QUQ5. HEK293 TRPC4beta/mu-opioid, DAMGO EC20, Fluo-4 Ca2+ flux; hits give high values. B-score at 10 µM. hit rate 0.42% among 310,000;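 active means B-score of calcium response area above 5 SD of library B-scores, with initial fluorescence ratio within 5 SD of library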
TRPC6 activator = activators of mouse TRPC6 channel; B-score at 10 µM; HEK293-TRPC6 membrane potential dye fluorescence; hits give high values; Q61143; hit rate 0.13% among 310,000;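 active means B-score of the integrated fluorescence ratio above library mean plus 3 SD, and starting fluorescence ratio within library mean plus 5 SD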;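 further: higher score means more depolarization so channel activation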
TRPC4 block = TRPC4 (mouse) channel inhibition; Q9QUQ5; HEK293 TRPC4beta/mu-opioid, DAMGO-evoked Fluo4 calcium flux; hits give low values; B-score at 10 µM; hit rate 0.39% among 300,000; AID 2247;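 active means B-score over 3 SD under the library average, no early fluorescence shift, positive overall ratio signal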
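Assay system: Stable TRPC4beta/mu-opioid receptor HEK293 cells | Reagent: DAMGO in two steps, submaximal then maximal | Compound dosing: Single concentration per test compound | Signal: Fluo4 Ca2+ flux fluorescence | Evaluation: Per-well B score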
TRPC4 spec 2 = second check of whether TRPC6 inhibitors also affect mouse TRPC4 | shares compounds with TRPC6 inhibitor | inhibition, % at 10 µM | hit rate 42% among 920 | AID 2776 | HEK293 TRPC4/MOR, membrane potential dye fluorescence; channel activated by saturating DAMGO dose;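 active means compounds whose fluorescence signal differed from control wells by over 3 SD, either direction, in both duplicate plates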
TRPC4 spec = mouse TRPC4 off-target activity of TRPC6 inhibitors. activity change, negative = inhibition, % at 10 µM. AID 2777. shares compounds with TRPC6 inhibitor. HEK293 TRPC4/mu-opioid, membrane potential fluorescence. hit rate 61% among 920;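 active means rise or fall in signal beyond 3 SD of buffer-only wells in both replicate plates, either sign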;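 further: integrated kinetic ratio of fluorescence range over baseline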
HEK293 MPD ctr 2-1 = parental HEK293 nonspecific activity of TRPC6 inhibitors, second screen. shares compounds with TRPC6 inhibitor. parental HEK293 membrane potential dye fluorescence; maximal acetylcholine challenge after compound addition. signal change vs control, % at 10 µM. hit rate 31% among 920;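 active means membrane potential signal moving either way by over 3 SD of the maximum-effect control, in both duplicate plates, meaning non-specific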
HEK293 MPD ctr-1 = checks TRPC6 inhibitor effects in parental HEK293 cells | shares compounds with TRPC6 inhibitor | parental HEK293 membrane potential dye fluorescence | membrane potential signal change, % at 10 µM | hit rate 60% among 920;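 active means membrane potential signal shifting up or down by more than 3 SD of buffer-only wells, on both duplicate plates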
HEK293 MPD ctr-2 = checks TRPC6 modulator effects in parental HEK293 cells | membrane potential signal change, % at 10 µM | membrane potential dye fluorescence | hit rate 51% among 2,400 | shares compounds with TRPC6 inhibitor | AID 488924;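 active means membrane potential signal moves up or down beyond 5 SD from buffer-only wells, on both duplicate plates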
HEK293 MPD ctr 2-2 = second counter-screen for TRPC6 modulators: effect in parental HEK293 cells. shares compounds with TRPC6 inhibitor. membrane potential dye fluorescence; after compound, maximal acetylcholine stimulation. inhibition, % at 10 µM. hit rate 14% among 2,400. AID 488926;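 active means membrane potential signal drops by more than 5 SD from the mean control signal, in both duplicate plates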
TRPC4/MOR mod = selectivity of TRPC6 modulators against mouse TRPC4; percent change from control (negative = decrease, positive = increase), % at 10 µM; hit rate 69% among 2,400; shares compounds with TRPC6 inhibitor; HEK293 TRPC4/mu-opioid, membrane potential fluorescence; AID 488927;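 active means membrane potential signal moved up or down beyond 5 SD of buffer control wells, in both duplicate plates, actives on both sides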
TRPC4/MOR inh 2 = second check of whether TRPC6 modulators also affect mouse TRPC4; HEK293 TRPC4/mu-opioid, membrane potential dye fluorescence; stimulated with maximal-effect DAMGO; inhibition, % at 10 µM; shares compounds with TRPC6 inhibitor; hit rate 55% among 2,400;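 active means drop in membrane potential signal beyond 5 SD of the control wells in both duplicate plates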;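 further: TRPC4 counter screen for TRPC6 hits run under conditions tuned for TRPC6 not TRPC4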
TRPC6 block conf = mouse TRPC6 inhibitor confirmation; HEK293-TRPC6, membrane potential dye, ACh-evoked depolarization; hit rate 43% among 3,300; shares compounds with TRPC6 inhibitor; inhibition, % at 10 µM;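 active means fluorescence ratio falls more than 5 SD below the full-stimulation control mean, in both duplicate runs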;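 further: integrated fluorescence ratio of peak minus minimum over baseline after agonist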
TRPC6 act confirm = confirmation of mouse TRPC6 activators | activation, % at 10 µM | shares compounds with TRPC6 inhibitor | AID 488961 | HEK293-TRPC6 membrane potential dye fluorescence, FDSS | hit rate 11% among 2,800;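 active means ratio signal rise beyond 5 SD above unstimulated control wells' mean, seen in both duplicate runs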
Numbers stand for hits; - = inactive; . = no result shown.

SMILES	TRPC4 agonist	TRPC6 inhibitor	TRPC4 PAM	TRPC6 activator	TRPC4 block	HEK293 MPD ctr-2	HEK293 MPD ctr 2-2	TRPC4/MOR mod	TRPC4/MOR inh 2	TRPC6 block conf	TRPC6 act confirm	others
N#Cc1ncc(-c2ccc3c(c2)OCCOCCOCCOCCO3)nc1C#N	-	-	-	-	-	.	.	.	.	.	.
CCN(CC)CCC(=O)Nc1cccc2c1C(=O)c1ccccc1C2=O	-	-6.39	-	-	-	-	-	-30.0%	45.5%	51.5%	-
CCOc1ccc(OCC(=O)OCC(=O)N(CC(C)C)c2c(N)n(Cc3ccccc3)c(=O)[nH]c2=O)cc1	-	-	-	-	-	.	.	.	.	.	.
CC(=O)Nc1ccc(OCc2nnc(-c3ccc(Cl)cc3)o2)cc1	-	-6.32	-	-	-	-	-	-	-	-	-
Cc1ccc(C)c(/C=N/Nc2nc3ccccc3c(=O)n2O)c1	-	-	-	-	-	.	.	.	.	.	.
COc1cccc(C(=O)Nc2ccc3nc(N4CCOCC4)cc(C)c3c2)c1	-	-5.9	-	-	-	-154%	-	-26%	30%	-	-
COc1cc2c(cc1OC)-c1c(OC)c(OC)cc3ccnc(c13)C2=O	-	-7.9	-	-	-	.	.	.	.	54%	-	TRPC4 spec 2=63%;TRPC4 spec=-26%;HEK293 MPD ctr 2-1=-58%;HEK293 MPD ctr-1=-426%
Cc1ccc2nc(-c3ccncc3)cc(-c3ccccc3)c2c1	-	-	-	-	-	.	.	.	.	.	.
COc1cc(OC)cc(C(=O)N2CCC(n3c(C)nc4cc(F)ccc43)CC2)c1	-	-	-	20.1	-	-	-	-	-	.	163.0%
COc1ccccc1N1CCN(CC(=O)Nc2ccc(CN3CCCCC3)cc2)CC1	-	-	-	-	-	.	.	.	.	.	.
CCN(CC)c1ccc(/C=N/Nc2nc3ccccc3[nH]2)c(O)c1	-	-5.9	-	-	-	-	-	-29%	71%	-	-
CCOC(=O)c1c(C)n(C)c2ccc(OCC(O)CN3CCN(C)CC3)cc12 (configuration not stated)	-	-	-	-	-	.	.	.	.	.	.
Oc1cccc(C2c3[nH]c4ccccc4c3CCN2Cc2ccoc2)c1 (configuration not stated)	-	-	-	-	-	.	.	.	.	.	.
CC1=CC(C)(C)N(C(=O)CNC2CCCCC2)c2cc(C)ccc21	-	-5.56	-	-	-	125.5%	-	35.5%	57.5%	50.5%	-
O=c1cc(C(F)(F)F)[nH]c2ccc(OC(F)(F)F)cc12	-	-7.12	-	-	-	.	.	.	.	103.9%	.	TRPC4 spec 2=-;TRPC4 spec=23.4%;HEK293 MPD ctr 2-1=21.5%;HEK293 MPD ctr-1=13.2%
O=C(c1ccco1)N1CCN(c2ccc([N+](=O)[O-])cc2Cl)CC1	-	-	-	-	-	.	.	.	.	.	.
Cc1ccc(OCCCCCCN2CCNCC2)cc1	-	-6.73	-	-	-	.	.	.	.	-	-	TRPC4 spec 2=47.5%;TRPC4 spec=0.1%;HEK293 MPD ctr 2-1=-;HEK293 MPD ctr-1=7.4%
